Assay [1] concerns the target T1, CaMKIIδ (Homo sapiens, UniProt Q13557). The class given is biochemical. The following applies: read-out: inhibition of CaMKIIδ enzyme activity.
Assay [2] has as its target T1, CaMKIIδ. Kind of assay: Radiometric kinase assay. The class given is biochemical. An outline of the steps:
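Outsourced radiometric assay using conventional filter-binding, which directly measures kinase catalytic activity toward a specific substrate. Run as a concentration-dependent study.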

Assay [3] relates to γ subtype of CaMKII. The following applies: cited from earlier work; for activity against γ subtype of CaMKII: at 1 μM; for inhibition of γ subtype of CaMKII: at 10 μM.
For assay [4], the target named is CaMKII. The settings on record: cited from earlier work.
The target in assay [5] is δ subtype of CaMKII. The settings on record: cited from earlier work; for kinase activity, δ subtype of CaMKII: at 0.5 μM.
Assay [6] concerns the target CaMKIIγ. The following applies: at 0.5 μM; cited from earlier work.
The subject of assay [7] is β subtype of CaMKII. The settings on record: cited from earlier work; for activity against β subtype of CaMKII: at 1 μM; for inhibition of β subtype of CaMKII: at 10 μM.
In assay [8] the target is β subtype of CaMKII. The settings on record: cited from earlier work; for kinase activity, β subtype of CaMKII: at 0.5 μM.
Assay [9] has as its system δ subtype of CaMKII. The following applies: cited from earlier work; for activity against δ subtype of CaMKII: at 1 μM; for inhibition of δ subtype of CaMKII: at 10 μM.
Assay [10] addresses α subtype of CaMKII. The following applies: cited from earlier work; for kinase activity, α subtype of CaMKII: at 0.5 μM.
The subject of assay [11] is 300 kinases. The following applies: at 0.5 μM; cited from earlier work.

Here are results for four compounds from publication PMC5554713 (ChemMedChem, 2017).

Some results are limits rather than exact numbers.

One may read the inhibition as the share of the control response that was lost under treatment. By IC50 is commonly meant the concentration needed to halve the response being measured. Take `CCN(CC)CCCC(C)Nc1nc(/C=C/c2ccccc2)nc2cc(Cl)ccc12` (stereo not shown) [Compound 1, (E)-N4-(7-chloro-2-styrylquinazolin-4-yl)-N1,N1-diethylpentane-1,4-diamine]: in assay [1], the inhibition at 50 µM is not below 50%. Also, the half-maximal inhibitory concentration (IC50) in [2] was approximately 5 µM. In addition, the “IC50 for inhibition of CaMKIIδ enzyme activity” value in assay [2] (concentration-dependent study, radiometric assay) is recorded as “single-digit micromolar”.

Broadly, the Ki is the equilibrium dissociation constant of an inhibitor or competing ligand from its target. `CN([C@@H](Cc1ccc(OS(=O)(=O)c2cccc3cnccc23)cc1)C(=O)N1CCN(c2ccccc2)CC1)S(=O)(=O)c1cccc2cnccc12` [KN-62]: in assay [3], the “activity against γ subtype of CaMKII” value was “Neither compound showed activity” and the “inhibition of γ subtype of CaMKII” value is given as 13%. For the same compound, in assay [4], the Ki was 0.9 µM. The “kinase activity, δ subtype of CaMKII” value in assay [5] was 90%. For the same compound, the “kinase activity, γ subtype of CaMKII” value in assay [6] was 90%. Besides, in [7], the “activity against β subtype of CaMKII” value is reported as “Neither compound showed activity” and the “inhibition of β subtype of CaMKII” value is listed as 22%. The “kinase activity, β subtype of CaMKII” value in assay [8] is on record as 90%. Besides, in assay [9], the “activity against δ subtype of CaMKII” value was “Neither compound showed activity” and the “inhibition of δ subtype of CaMKII” value is given as 9%. In assay [10], the “kinase activity, α subtype of CaMKII” value is on record as 90%.

Take `COc1ccc(S(=O)(=O)N(CCO)c2ccccc2CN(C)CC=Cc2ccc(Cl)cc2)cc1` [KN-93]: in [3], the “activity against γ subtype of CaMKII” value is recorded as “Neither compound showed activity” and the “inhibition of γ subtype of CaMKII” value is 33%. In assay [4], the IC50 is 1 to 4 µM and the Ki is 0.37 µM. Moreover, the “kinase activity, δ subtype of CaMKII” value in [5] is listed as 90%. Besides, in assay [6], the “kinase activity, γ subtype of CaMKII” value is 90%. Besides, in assay [7], the “activity against β subtype of CaMKII” value was “Neither compound showed activity” and the “inhibition of β subtype of CaMKII” value is reported as 80%. The “kinase activity, β subtype of CaMKII” value in assay [8] is given as 90%. In addition, in assay [9], the “activity against δ subtype of CaMKII” value is “Neither compound showed activity” and the “inhibition of δ subtype of CaMKII” value is reported as 53%. The “kinase activity, α subtype of CaMKII” value in assay [10] is listed as 90%.

Turning to `CN(C)S(=O)(=O)c1ccc2c(c1)/C(=C/c1cc3c([nH]1)CCCC3)C(=O)N2` [SU6656], in assay [11], the “number of different kinases with more than 60 percent inhibition” value is recorded as 38 kinases and the “number of different kinases with more than 80 percent inhibition” value was 19 kinases. Moreover, the “inhibition of kinase activity, δ subtype of CaMKII” value in assay [5] (at 0.5 μM in the RBC study) is given as ~ 30%. Besides, the “inhibition of kinase activity, β subtype of CaMKII” value in [8] (at 0.5 μM in the RBC study) was ~ 30%. Also, the “inhibition of kinase activity, α subtype of CaMKII” value in assay [10] (at 0.5 μM in the RBC study) is ~ 30%.
